# The entries come from a sample that favours hits as a whole.
# UPR CHOP act: activators of apoptotic arm of unfolded protein response (CHOP); CHO-CHOP luciferase reporter, UPR activation, luminescence; percent of tunicamycin response over DMSO baseline; activation, % at 10 µM; 0.34% of 330,000 active;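 active = at 10 µM dose, activation of 40% or more, normalized to positive control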;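 also: 100% = tunicamycin at 10 µg/mL and 0% = DMSO alone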
#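 Test system: CHO CHOP reporter cells. Input: 500 CHO-CHOP cells per well. Medium: F12 with 10% FBS. Technique: luciferase luminescence. Measure: percent activation relative to tunicamycin control. Dosing: 10 µM compound, 0.5% DMSO. Timing: 16-18 h cell attachment, then 6 h compound exposure, 37 °C.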
# TLR9-MyD88 block: TLR9-MyD88 interaction inhibition. CHO BLA complementation TLR9-MyD88, CCF4 FRET ratio. inhibition, % at 4.98 µM. 0.21% of 340,000 active. AID 504734;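 active = inhibition above the mean over all tested compounds plus 3 SD, cut at about 21% in these data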;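 also: 0% = DMSO only wells and 100% = clavulanate BLA inhibitor control wells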
# CHOP inh: blocks CHOP induction under ER stress; CHO-K1 CHOP-promoter luciferase, tunicamycin-induced, 15-18 h; inhibition, % at 10 µM; 3.8% of 220,000 active; AID 2732;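 active = compounds that reduced the stress-induced luciferase reporter signal by more than about 70% of percent inhibition, limit read from the data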;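 also: 0% = tunicamycin plus vehicle and 100% = wells without tunicamycin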
# XBP1 UPR activ: activators of adaptive arm of unfolded protein response (XBP1); CHO-XBP1 luciferase reporter, IRE1-XBP1 UPR activation, luminescence; percent of tunicamycin response, DMSO as zero; activation, % at 20 µM; 0.33% of 330,000 active; AID 463104;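 active = versus positive control, 20 µM dose yields 30% or more activation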;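 also: 100% = tunicamycin at 10 µg/mL and 0% = DMSO only wells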
#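 Assay system: CHO-XBP1 luciferase reporter cells; Schedule: 6 h treatment, 37 °C; Detection: glow luminescence from Steady-Glo reagent; Benchmarks: high control tunicamycin 10 µg/mL final, low control DMSO vehicle only.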
# NOD2 RIPK2 PPI: NOD2-RIPK2 protein interaction inhibition; O43353; CHO BLA complementation NOD2-RIPK2, CCF4 ratio; inhibition, % at 4.98 µM; 0.38% of 360,000 active; AID 624267; in the data active = inhibition above about 21%;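 also: 0% = vehicle only and 100% = reference blocker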
# Target sequence (O43353 whole entry, looked up): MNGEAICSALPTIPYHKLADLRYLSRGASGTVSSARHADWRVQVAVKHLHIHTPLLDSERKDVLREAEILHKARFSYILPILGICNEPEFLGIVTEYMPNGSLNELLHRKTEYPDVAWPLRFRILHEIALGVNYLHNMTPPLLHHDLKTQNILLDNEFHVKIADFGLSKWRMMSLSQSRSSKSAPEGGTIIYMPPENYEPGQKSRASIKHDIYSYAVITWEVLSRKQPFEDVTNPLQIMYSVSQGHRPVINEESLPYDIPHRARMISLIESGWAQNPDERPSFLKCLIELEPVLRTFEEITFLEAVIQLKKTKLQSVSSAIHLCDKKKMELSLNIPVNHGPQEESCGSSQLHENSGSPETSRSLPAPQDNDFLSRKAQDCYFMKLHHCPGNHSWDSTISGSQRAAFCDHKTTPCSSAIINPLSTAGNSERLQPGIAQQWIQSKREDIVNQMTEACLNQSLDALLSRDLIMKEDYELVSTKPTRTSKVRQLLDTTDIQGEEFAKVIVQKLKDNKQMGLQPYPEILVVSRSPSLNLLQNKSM
# TLR4 MyD88 comp: blocks binding of human TLR4 to MyD88. HeLa CL3-4 TLR4/MyD88 BLA complementation, FRET ratio. O00206+Q99836. inhibition, % at 8.4 µM. 0.18% of 200,000 active; in the data active = inhibition above about 25%;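 also: 0% = vehicle and 100% = reference inhibitor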
# UPR CHOP confirm: confirmation of apoptotic unfolded protein response (CHOP) activators; shares compounds with UPR CHOP act; CHO-CHOP cells, CHOP-luciferase reporter luminescence; percent of tunicamycin response, DMSO as zero; activation, % at 10 µM; 64% of 1,000 active; in the data active = activation above about 33%;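 also: 0% = DMSO wells and 100% = tunicamycin 10 µg/mL wells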
# * = called active by the depositor; nt = no result given.
SMILES,UPR CHOP act,TLR9-MyD88 block,CHOP inh,XBP1 UPR activ,NOD2 RIPK2 PPI,TLR4 MyD88 comp,UPR CHOP confirm
ClC1=C(Cl)C(Cl)=C(Cl)C1=C/C=C/c1ccccc1,55*,-8,95*,30,2,nt,29
C=CCN=c1scc(C)n1/N=C/c1ccc(O)c(O)c1,302*,0,-103,19,2,-1,208*
C[C@H](CO)N1C[C@H](C)[C@@H](CN(C)S(=O)(=O)c2ccc3c(c2)OCCCO3)OCc2cn(nn2)CCCC1=O,nt,-1,nt,nt,7,nt,nt
COc1cc(/C=C(\C#N)C(=O)NC2CCCCC2C)ccc1OS(=O)(=O)c1ccc(C)cc1 (configuration not stated),76*,-4,62,23,1,8,9
CC(=O)Oc1ccc(OC(C)=O)c(SCCCCCN2CCOCC2)c1,73*,2,-220,-4,-5,3,33*
COc1ccc2c(C(=O)CCl)c[nH]c2c1,238*,9,-149,-5,-3,nt,205*
O=C(NCCS(=O)(=O)N1CCN(c2ccc(F)cc2)CC1)c1ccco1,2,1,nt,-2,1,nt,nt
CCOC(=O)c1c(C)oc2c1c(C(c1ccccc1)N1CCOCC1)c(O)c1ccccc12 (configuration not stated),62*,-9,-23,11,-3,16,73*
COc1cccc2sc(Nc3nc(-c4ccccn4)cs3)nc12,624*,18,nt,9,8,2,425*
COc1ccc(OCC(=O)c2c[nH]c3ccccc23)cc1,6,-12,-4,0,0,-16,nt
O=C(Nc1ccc(OCC(F)(F)C(F)F)c(C(F)(F)F)c1)c1ccccc1,2,-8,nt,3,2,-2,nt
CCOC(=O)N(C)c1c(CC)nc2c(OCc3cc(Cl)cc(Cl)c3)cccn12,nt,nt,nt,nt,15,nt,nt
Oc1ccc(-c2cn3ccccc3n2)cc1O,155*,5,nt,-1,3,nt,33*
COc1cccc(/C(O)=C/c2nc3ccc(C(=O)NCCc4cccc(C)c4)cc3[nH]c2=O)c1,2,-10,31,0,7,-12,nt
CC1(C(=O)NCc2cccc(Cl)c2)Cc2c(-c3cccc(C(N)=O)c3)ccnc2O1 (configuration not stated),nt,nt,nt,nt,11,nt,nt
CCC(C)NS(=O)(=O)c1ccc(NC(=O)CNCc2cccs2)cc1 (configuration not stated),nt,0,nt,nt,-7,nt,nt
COc1ccc(/C=C/C(=O)c2ccc([N+](=O)[O-])o2)cc1,89*,1,nt,-6,-3,nt,99*
C=CCOC(=O)c1sc(NC(=O)c2ccc(OC)cc2)nc1C,43*,2,27,5,3,5,0
Cc1cc(NC(=O)CSc2nc3cc(C)c(C)cc3cc2C)no1,2,-11,nt,-7,2,nt,nt
CS(=O)(=O)c1ccc(S(=O)CC(=O)Oc2ccc(Cl)cc2)c([N+](=O)[O-])c1 (configuration not stated),51*,nt,108*,-9,nt,20,24
CC(C)NC(=O)C1(C)CCN1C(=O)c1ccc(F)c(Cl)c1 (configuration not stated),nt,nt,nt,nt,-5,nt,nt
N#Cc1c(N)nc2c(c1-c1ccccc1)CCCC2,0,1,27,3,0,-11,nt
O=c1[nH][nH]c2c1C(C1CCCCC1)OC(C1CCCCC1)C2 (configuration not stated),nt,nt,nt,nt,-1,nt,nt
C/C(=N\NC(=O)c1ccc(F)cc1)c1ccccn1,303*,-5,nt,-1,1,nt,267*
CC1(C)CC(=O)C2=C(C1)N=c1s/c(=C/c3ccc(F)c(F)c3)c(=O)n1C2c1ccc(F)cc1 (configuration not stated),40*,9,-25,2,-3,-1,29
SMILES,UPR CHOP act,TLR9-MyD88 block,CHOP inh,XBP1 UPR activ,NOD2 RIPK2 PPI,TLR4 MyD88 comp,UPR CHOP confirm
OC(c1cccc(CN2CCCCC2)c1)c1ncc(-c2ccccc2Cl)[nH]1 (configuration not stated),nt,nt,nt,nt,-10,nt,nt
COc1ccccc1N1CCN(/N=C/c2ccc(O)c(O)c2)CC1,184*,nt,-6,9,nt,-9,101*
Cc1ccc(S(=O)(=O)Nc2ccc3c(c2)C(=O)N([C@@H](C)CO)C[C@@H](C)[C@@H](CN(C)CC2CC2)OCCCC[C@@H](C)O3)cc1,nt,-4,nt,nt,3,nt,nt
C=CCNC(=S)N/N=C(\C)c1ccccn1,211*,7,40,1,-3,-2,203*
C=CCOc1ccc(Cl)cc1-c1noc(-c2csc([C@H]3C[C@H](O)[C@@H](CO)O3)n2)n1,nt,nt,nt,nt,2,nt,nt
Cc1ccc(NCC(=O)N=Nc2c(O)[nH]c3ccc([N+](=O)[O-])cc23)cc1,8,nt,-45,4,nt,nt,nt
O=C(CC1SCCNC1=O)NCc1ccccc1 (configuration not stated),nt,-31,nt,nt,-9,nt,nt
Cc1ccc(N=C2C(=S)N(c3ccc(C)cc3)C(=N)N2/N=C/c2ccc(Cl)cc2)cc1,57*,-7,50,7,5,-5,17
CC(C)Nc1nc(Oc2ccc(Cl)cc2Cl)cc(C(F)(F)F)n1,-1,-1,60,-3,0,6,nt
O=C(O)CSc1nc2sc3c(c2c(=O)n1Cc1ccccc1)CCCCC3,6,12,nt,-1,-3,nt,nt
CC1(Oc2cccc(F)c2)CCN(Cc2ccc(-c3ccccc3)o2)C1 (configuration not stated),nt,nt,nt,nt,-18,nt,nt
COc1ccc(CCN2CCC(Nc3nc4ccccc4n3Cc3ccc(F)cc3)CC2)cc1,56*,2,nt,4,1,-8,44*
N#Cc1c(SCC(=O)O)nc(-c2ccccc2)c2c1CCCC2,-2,4,47,2,-6,-3,nt
Cc1cc(C(=O)c2ccccc2)c(NC(=O)CCl)s1,45*,-7,-152,3,-3,4,4
COc1ccc(-c2n[nH]c(C)c2-c2cnn(-c3ccccc3)c2)c(O)c1,0,7,-27,2,-2,3,nt
Cc1cccc(/C=C/C(=O)c2ccc([N+](=O)[O-])o2)c1,217*,4,nt,-7,6,nt,142*
CC(C)(C)OC(=O)N1CCc2onc(-c3ccc(-n4cc(C5=CCCCC5)nn4)cc3)c2C1=O,nt,nt,nt,nt,-3,nt,nt
O=Cc1ccc(O)c2ncccc12,86*,-11,20,24,-3,nt,89*
